Experimental data pooled from the literature.
Target: Prostaglandin G/H synthase 2 (PTGS2, Homo sapiens, UniProt P35354)
Observed: enzyme activity
Action: inhibitor
Residues used in one study (P35354 18-604): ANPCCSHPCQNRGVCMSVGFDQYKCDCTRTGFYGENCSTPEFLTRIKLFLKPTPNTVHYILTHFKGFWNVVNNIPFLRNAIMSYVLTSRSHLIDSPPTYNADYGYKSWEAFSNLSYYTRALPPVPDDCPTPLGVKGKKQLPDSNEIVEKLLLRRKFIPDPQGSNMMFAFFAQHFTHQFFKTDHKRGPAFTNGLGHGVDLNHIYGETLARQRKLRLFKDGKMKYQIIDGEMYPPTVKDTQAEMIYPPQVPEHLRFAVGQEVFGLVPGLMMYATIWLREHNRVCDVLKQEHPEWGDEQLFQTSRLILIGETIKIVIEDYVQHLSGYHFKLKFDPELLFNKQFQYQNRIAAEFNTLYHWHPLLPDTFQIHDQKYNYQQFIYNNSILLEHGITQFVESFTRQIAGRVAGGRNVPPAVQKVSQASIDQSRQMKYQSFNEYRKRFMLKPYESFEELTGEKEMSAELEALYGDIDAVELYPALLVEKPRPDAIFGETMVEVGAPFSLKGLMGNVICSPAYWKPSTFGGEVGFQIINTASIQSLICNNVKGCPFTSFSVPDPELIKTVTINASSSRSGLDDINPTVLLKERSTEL

SMILES | method | tested at | quantity | result
Cc1ncc(C)n2nc(/C=C/c3nc(N4CCCC4)cc(N4CCOCC4)n3)nc12 |  | 10 µM | inhibition | 0%
O=C(Nc1cccnn1)N1CCN([C@@H]2CCOc3cc(C(F)(F)F)ccc32)CC1 |  | 20 µM | inhibition | -2%
C[C@H](C(=O)N[C@H]1COc2ccccc2[C@@H]1S(C)(=O)=O)c1ccc(F)cc1 |  | 10 µM | inhibition | -27%
NS(=O)(=O)c1ccc(-c2ncccc2-c2nc3ccccc3s2)cc1 | absorbance | 10 µM | inhibition | 88.5%
c1ccc(C(NCCNC(c2ccccc2)c2ccccc2)c2ccccc2)cc1 |  | 10 µM | inhibition | 0%
Cc1ccc(-c2nc3ccccc3s2)c(-c2ccc(S(C)(=O)=O)cc2)c1 | absorbance | 10 µM | inhibition | 72%
COCc1c(-c2cc3cc(C)cc(OC)c3s2)c2c(N)ncnn2c1CN1CCNC(=O)C1 |  | 10 µM | inhibition | 6%
Nc1ncc(-c2nc(N3CCOCC3)nc(N3CCOCC3)n2)c(C(F)F)n1 |  | 10 µM | remaining activity | 99%
Clc1ccc2c(C3CCN(CCc4c[nH]c5ccccc45)CC3)c[nH]c2c1 |  | 10 µM | inhibition | 79%
COc1ccc(-c2ccc(N)cc2-c2nc3ccccc3s2)cc1 | absorbance | 10 µM | inhibition | 10.3%
